Data from ChEMBL document CHEMBL3244382, “Structural requirements for antileukemic activity among the naturally occurring and semisynthetic maytansinoids” (J Med Chem, 1978).
Converted amounts (≈) assume the structure as drawn. The source made the active and inactive calls.

Columns and labels:
[1] = tested on: Mus musculus; assay: Toxicity in PS mouse allografted with mouse P388 cells assessed as change in body weight at 3.1 ug/kg relative to control; type: organism-based; details: in vivo, 0.0031 mg/kg
Method in brief: (§1)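 P388 (PS) leukemia in mice, 6 mice per dose group. Weight change is the difference in grams between treated and control animals. Survivors are recorded on toxicity day, normally 4 days after the first injection.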

[2] = tested on: Mus musculus; assay: Toxicity in PS mouse allografted with mouse P388 cells assessed as change in body weight at 1.6 ug/kg relative to control; type: organism-based; details: in vivo, 0.0016 mg/kg; method in brief: as §1
[3] = tested on: Mus musculus; assay: Toxicity in PS mouse allografted with mouse P388 cells assessed as change in body weight at 0.8 ug/kg relative to control; type: organism-based; details: in vivo, 0.0008 mg/kg
Method in brief: (§2)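 PS (P388 leukemia) mice, six per dose group. Toxicity read as the difference in grams between the weights of treated and control animals.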

[4] = tested on: Mus musculus; assay: Toxicity in PS mouse allografted with mouse P388 cells assessed as change in body weight at 0.4 ug/kg relative to control; type: organism-based; details: in vivo, 0.0004 mg/kg; method in brief: as §2
[5] = tested on: Mus musculus; assay: Toxicity in PS mouse allografted with mouse P388 cells assessed as change in body weight at 0.2 ug/kg relative to control; type: organism-based; details: in vivo, 0.0002 mg/kg; method in brief: as §2
[6] = tested on: Mus musculus; assay: Toxicity in PS mouse allografted with mouse P388 cells assessed as survival at 50 ug/kg after 4 days; type: organism-based; details: in vivo, 0.05 mg/kg, 96 h
Method in brief: (§3)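 PS (P388) leukemic mice, six started per dose group. Toxicity scored as survivors on the toxicity day over the number of mice started. The toxicity day is normally 4 days after the first injection.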

[7] = tested on: Mus musculus; assay: Toxicity in PS mouse allografted with mouse P388 cells assessed as survival at 25 ug/kg after 4 days; type: organism-based; details: in vivo, 0.025 mg/kg, 96 h; method in brief: as §3
[8] = tested on: Mus musculus; assay: Toxicity in PS mouse allografted with mouse P388 cells assessed as survival at 12.5 ug/kg after 4 days; type: organism-based; details: in vivo, 0.0125 mg/kg, 96 h; method in brief: as §3
[9] = tested on: Mus musculus; assay: Toxicity in PS mouse allografted with mouse P388 cells assessed as survival at 6.2 ug/kg after 4 days; type: organism-based; details: in vivo, 0.0062 mg/kg, 96 h; method in brief: as §3
[10] = tested on: Mus musculus; assay: Toxicity in PS mouse allografted with mouse P388 cells assessed as survival at 3.1 ug/kg after 4 days; type: organism-based; details: in vivo, 0.0031 mg/kg, 96 h; method in brief: as §3
[11] = tested on: Mus musculus; assay: Toxicity in PS mouse allografted with mouse P388 cells assessed as survival at 1.6 ug/kg after 4 days; type: organism-based; details: in vivo, 0.0016 mg/kg, 96 h; method in brief: as §3
[12] = tested on: Mus musculus; assay: Toxicity in PS mouse allografted with mouse P388 cells assessed as survival at 0.8 ug/kg after 4 days; type: organism-based; details: in vivo, 0.0008 mg/kg, 96 h; method in brief: as §3
[13] = tested on: Mus musculus; assay: Toxicity in PS mouse allografted with mouse P388 cells assessed as survival at 0.4 ug/kg after 4 days; type: organism-based; details: in vivo, 0.0004 mg/kg, 96 h; method in brief: as §3
[14] = tested on: Mus musculus; assay: Toxicity in PS mouse allografted with mouse P388 cells assessed as survival at 0.2 ug/kg after 4 days; type: organism-based; details: in vivo, 0.0002 mg/kg, 96 h; method in brief: as §3
[15] = tested on: Mus musculus; assay: Toxicity in PS mouse allografted with mouse P388 cells assessed as survival at 0.1 ug/kg after 4 days; type: organism-based; details: in vivo, 0.0001 mg/kg, 96 h; method in brief: as §3
[16] = tested on: Mus musculus; assay: Toxicity in PS mouse allografted with mouse P388 cells assessed as change in body weight at 50 ug/kg relative to control; type: organism-based; details: in vivo, 0.05 mg/kg; method in brief: as §1
[17] = tested on: Mus musculus; assay: Toxicity in PS mouse allografted with mouse P388 cells assessed as change in body weight at 25 ug/kg relative to control; type: organism-based; details: in vivo, 0.025 mg/kg; method in brief: as §1
[18] = tested on: Mus musculus; assay: Toxicity in PS mouse allografted with mouse P388 cells assessed as change in body weight at 12.5 ug/kg relative to control; type: organism-based; details: in vivo, 0.0125 mg/kg; method in brief: as §1
[19] = tested on: Mus musculus; assay: Toxicity in PS mouse allografted with mouse P388 cells assessed as change in body weight at 6.2 ug/kg relative to control; type: organism-based; details: in vivo, 0.0062 mg/kg; method in brief: as §1
[20] = tested on: Mus musculus; assay: Toxicity in PS mouse allografted with mouse P388 cells assessed as change in body weight at 0.1 ug/kg relative to control; type: organism-based; details: in vivo, 0.0001 mg/kg; method in brief: as §2
[21] = tested on: P388; assay: Antitumor activity against mouse P388 cells allografted in PS mouse assessed as median survival time at 50 ug/kg relative to control; type: functional
Method in brief: (§4)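 P388 leukemia (PS) in mice, six mice started per dose group. Read-out is T/C: median survival time of the treated group divided by that of the untreated control group, expressed as a percent. The NIH protocol counts a compound as active when T/C > 125%.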

[22] = tested on: P388; assay: Antitumor activity against mouse P388 cells allografted in PS mouse assessed as median survival time at 25 ug/kg relative to control; type: functional; method in brief: as §4
[23] = tested on: P388; assay: Antitumor activity against mouse P388 cells allografted in PS mouse assessed as median survival time at 12.5 ug/kg relative to control; type: functional; method in brief: as §4
[24] = tested on: P388; assay: Antitumor activity against mouse P388 cells allografted in PS mouse assessed as median survival time at 6.2 ug/kg relative to control; type: functional; method in brief: as §4
[25] = tested on: P388; assay: Antitumor activity against mouse P388 cells allografted in PS mouse assessed as median survival time at 3.1 ug/kg relative to control; type: functional; method in brief: as §4
[26] = tested on: P388; assay: Antitumor activity against mouse P388 cells allografted in PS mouse assessed as median survival time at 1.6 ug/kg relative to control; type: functional; method in brief: as §4
[27] = tested on: P388; assay: Antitumor activity against mouse P388 cells allografted in PS mouse assessed as median survival time at 0.8 ug/kg relative to control; type: functional; method in brief: as §4
[28] = tested on: P388; assay: Antitumor activity against mouse P388 cells allografted in PS mouse assessed as median survival time at 0.4 ug/kg relative to control; type: functional; method in brief: as §4
[29] = tested on: P388; assay: Antitumor activity against mouse P388 cells allografted in PS mouse assessed as median survival time at 0.2 ug/kg relative to control; type: functional; method in brief: as §4
[30] = tested on: P388; assay: Antitumor activity against mouse P388 cells allografted in PS mouse assessed as median survival time at 0.1 ug/kg relative to control; type: functional; method in brief: as §4
[31] = molecular target: Tubulin (Homo sapiens) (UniProt P68371+Q9H4B7+P0DPH7+P68366+Q13509+Q71U36+P04350+Q3ZCM7+P07437+P68363+Q9BQE3+Q6PEY2+Q13885+Q9BVA1+Q9BUF5); assay: Inhibition of brain tubulin polymerization (unknown origin) at 37 degC by spectrophotometry
[32] = tested on: Paracentrotus lividus; assay: Antimitotic activity against sea urchin eggs assessed as drug level causing inhibition of mitosis; type: functional; details: Egg
[33] = tested on: KB; assay: Cytotoxicity against human KB cells; type: functional; details: read-out: ED50 (the source's name)

Structure (SMILES) | Activity [1] [g] | Activity [2] [g] | Activity [3] [g] | Activity [4] [g] | Activity [5] [g] | Activity [6] | Activity [7] | Activity [8] | Activity [9] | Activity [10] | Activity [11] | Activity [12] | Activity [13] | Activity [14] | Activity [15] | Activity [16] [g] | Activity [17] [g] | Activity [18] [g] | Activity [19] [g] | Activity [20] [g] | also measured
CCC(=O)N(C)[C@@H](C)C(=O)O[C@H]1CC(=O)N(C)c2cc(cc(OC)c2Cl)C/C(C)=C/C=C/[C@@H](OC)[C@@]2(O)C[C@H](OC(=O)N2)[C@@H](C)[C@@H]2O[C@@]12C | -0.6 | -1.2 | -1.1 | -0.8 | -1.1 | Toxic | Non-toxic | Non-toxic | Non-toxic | Non-toxic | Non-toxic | Non-toxic | Non-toxic | Non-toxic | Non-toxic | -1.2 | -2.2 | -1.3 | -2.1 | -1.1 | T/C [21]: <80%; T/C [22]: <80%; T/C [23]: 104%; T/C [24]: 125%; T/C [25]: 150%; T/C [26]: 154%; T/C [27]: 145%; T/C [28]: 137%; T/C [29]: 120%; T/C [30]: 137%; inhibition [31]: Active; Activity [32]: 1 ×10⁻⁸ mol/L
COc1cc2cc(c1Cl)N(C)C(=O)C[C@H](OC(=O)[C@H](C)N(C)C(=O)C(C)C)[C@]1(C)O[C@H]1[C@H](C)[C@@H]1C[C@@](O)(NC(=O)O1)[C@H](OC)/C=C/C=C(\C)C2 | -0.9 | 0 | 0.1 | 0.4 | 0.1 | Toxic | Non-toxic | Non-toxic | Non-toxic | Non-toxic | Non-toxic | Non-toxic | Non-toxic | Non-toxic | Non-toxic | 0.1 | 0.1 | 0.1 | -1.3 | 0.3 | T/C [21]: <80%; T/C [22]: <80%; T/C [23]: 120%; T/C [24]: 155%; T/C [25]: 145%; T/C [26]: 155%; T/C [27]: 190%; T/C [28]: 155%; T/C [29]: 165%; T/C [30]: 125%; EC50 [33]: 0.0036 ng/mL (≈ 0.005 nM); inhibition [31]: Active; Activity [32]: 1 nM
